ChEMBL document CHEMBL2169798, “Discovery of a Plasmodium falciparum glucose-6-phosphate dehydrogenase 6-phosphogluconolactonase inhibitor (R,Z)-N-((1-ethylpyrrolidin-2-yl)methyl)-2-(2-fluorobenzylidene)-3-oxo-3,4-dihydro-2H-benzo[b][1,4]thiazine-6-carboxamide (ML276) that reduces parasite growth in vitro” (J Med Chem, 2012)
≈ marks a conversion by molar mass, not a printed value. Calls of active or inactive are those of the source. The calls are words filed in the database; no cut-off is given here.

Assays:
[1] = Aqueous solubility in PBS buffer at pH 7.4; format: physicochemical
[2] = Permeability of the compound at donor pH 7.4 by PAMPA; format: ADME
[3] = Permeability of the compound at donor pH 6.2 by PAMPA; format: ADME
[4] = target: T1, Glucose-6-phosphate 1-dehydrogenase (Plasmodium falciparum, UniProt Q25856); test: Inhibition of Plasmodium falciparum glucose-6-phosphate dehydrogenase after 45 mins by orthogonal assay
T1 sequence (Q25856 whole entry): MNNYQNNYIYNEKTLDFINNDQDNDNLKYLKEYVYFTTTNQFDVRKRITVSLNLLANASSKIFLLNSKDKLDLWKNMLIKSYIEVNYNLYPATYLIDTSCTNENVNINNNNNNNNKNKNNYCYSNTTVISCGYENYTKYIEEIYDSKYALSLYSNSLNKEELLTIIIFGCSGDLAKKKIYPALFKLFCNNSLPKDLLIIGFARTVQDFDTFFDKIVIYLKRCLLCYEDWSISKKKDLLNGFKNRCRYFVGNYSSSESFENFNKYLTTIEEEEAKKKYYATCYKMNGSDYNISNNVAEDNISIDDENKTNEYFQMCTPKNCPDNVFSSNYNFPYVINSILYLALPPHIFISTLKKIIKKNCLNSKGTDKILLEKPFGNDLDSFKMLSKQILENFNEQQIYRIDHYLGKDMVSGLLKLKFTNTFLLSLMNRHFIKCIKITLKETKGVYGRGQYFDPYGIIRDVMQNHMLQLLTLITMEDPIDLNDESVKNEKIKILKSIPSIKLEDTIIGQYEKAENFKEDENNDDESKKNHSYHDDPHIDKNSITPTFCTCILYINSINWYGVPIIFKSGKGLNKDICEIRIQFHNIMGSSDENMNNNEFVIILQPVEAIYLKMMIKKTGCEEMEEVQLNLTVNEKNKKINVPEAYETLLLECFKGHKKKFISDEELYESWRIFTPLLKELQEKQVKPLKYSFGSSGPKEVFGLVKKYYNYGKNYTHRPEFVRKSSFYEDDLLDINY
Procedure, shortened: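 Direct NADPH read without coupling: PfGluPho (0.4 μg/mL enzyme solution) in 50 mM Tris pH 7.5, 0.005% Tween 20, 1 mg/mL BSA; substrate 40 μM G6P, 6 μM NADP+, 6.6 mM MgCl2.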

Plasma [5] = test: Plasma protein binding in mouse at 10 uM; format: ADME, cell-free
[6] = Aqueous solubility in pION's buffer at pH 7.4; format: physicochemical
[7] = Aqueous solubility in pION's buffer at pH 6.2; format: physicochemical
Plasma [8] = test: Stability in mouse plasma assessed as compound remaining after 3 hrs; format: ADME, cell-free
Liver = test: Stability in mouse liver microsomes assessed as compound remaining after 1 hr; format: ADME, Microsome
Hepatocyte = test: Toxicity against Fa2N-4 immortalized human hepatocytes; format: cell-based; settings: read-out: LC50 (the source's name)
Plasma [9] = test: Plasma protein binding in human at 1 uM; format: ADME, cell-free
[10] = target: T1, Glucose-6-phosphate 1-dehydrogenase; test: Inhibition of Plasmodium falciparum glucose-6-phosphate dehydrogenase after 2 hrs by resazurin/diaphorasecoupled assay
Plasma [11] = test: Stability in human plasma assessed as compound remaining after 3 hrs; format: ADME, cell-free
Plasma [12] = test: Plasma protein binding in mouse at 1 uM; format: ADME, cell-free
Liver microsomes = test: Stability in human liver microsomes assessed as compound remaining after 1 hr; format: ADME, Microsome
Plasma [13] = test: Plasma protein binding in human at 10 uM; format: ADME, cell-free
[14] = Aqueous solubility in pION's buffer at pH 5; format: physicochemical
[15] = Permeability of the compound at donor pH 5 by PAMPA; format: ADME
[16] = target: Glucose-6-phosphate 1-dehydrogenase (Homo sapiens, UniProt P11413); test: Inhibition of human glucose-6-phosphate dehydrogenase after 90 mins by resazurin/diaphorasecoupled assay
Procedure, shortened: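 Dose response with a top final concentration of […] and 0.8% final DMSO, in 50 mM Tris pH 7.5, 0.005% Tween 20 and 1 mg/mL BSA. The enzyme solution held 0.05 μg/mL hG6PD. The substrate solution held 0.64 mM G6P, 12 μM NADP+, 6.6 mM MgCl2, 2 U/mL diaphorase and 0.28 mM resazurin.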

[17] = Blood brain barrier permeability of the compound at pH 7.4 by PAMPA; format: ADME
Plasmodium falciparum [18] = test: Competitive inhibition of Plasmodium falciparum glucose-6-phosphate dehydrogenase-6-phosphogluconolactonase using glucose-6-phosphate as substrate by Lineweaver-Burk plot analysis
Procedure, shortened: (§1)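 PfGluPho at 0.2 μg/mL final, with 0.005% Tween 20, 3.3 mM MgCl2, 1 mM TCEP and 0.05 M Tris. G6P was varied at 5 μM NADP+; NADP+ was varied at 25 μM G6P. Compound was titrated at the same time. NADPH fluorescence (ex340/em460) was followed for 10 min and initial slopes taken. Lineweaver-Burk plots gave Km and Vmax, and α came from a rate equation.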

Plasmodium falciparum [19] = test: Mixed type inhibition of Plasmodium falciparum glucose-6-phosphate dehydrogenase-6-phosphogluconolactonase using NADP+ as substrate by Lineweaver-Burk plot analysis; procedure, shortened: as §1
Plasmodium falciparum [20] = test: Antimalarial activity against chloroquine-resistant Plasmodium falciparum Dd2 cells assessed as Plasmodium falciparum growth inhibition after 72 hrs by isotopic drug sensitivity assay; format: functional, organism-based; settings: Dd2, 72 h
Procedure, shortened: (§2)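 Infected RBCs plated at 0.25% parasitemia (>70% rings), 1.25% hematocrit, hypoxanthine-free medium; serial compound concentrations, chloroquine control. 48 h incubation, then 0.5 μCi 3H-hypoxanthine for another 24 h. Cells harvested on glass fibre filters, radioactivity counted as growth measure. IC50 by non-linear regression; run twice, each in triplicate.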

Plasmodium falciparum [21] = test: Antimalarial activity against chloroquine-sensitive Plasmodium falciparum 3D7 cells assessed as Plasmodium falciparum growth inhibition after 72 hrs by isotopic drug sensitivity assay; format: functional, organism-based; settings: 3D7, 72 h; procedure, shortened: as §2
[22] = Chemical stability in PBS buffer at pH 7.4 at 10 uM up to 18 hrs by RP-LCMS analysis in presence of glutathione; format: physicochemical; settings: pH 7.4, 18 h
Procedure, shortened: (§3)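 Compound from a 1 mM DMSO stock, final 10 μM with 1% DMSO, in PBS pH 7.4 with 5 equivalents glutathione (from a 10 mM PBS stock), shaken in capped glass vials at 23 °C. Aliquots were analysed by RP-HPLC-MS on a C18 column at 0, 0.5, 1, 2, 4, 6, 18 and […]. Percent remaining versus 0 h was taken from peak AUC.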

[23] = Drug degradation in PBS buffer assessed as compound depletion at pH 7.4 after 30 mins by RP-LCMS analysis in presence of glutathione; format: physicochemical; settings: pH 7.4, 0.5 h; procedure, shortened: as §3
[24] = Drug degradation in PBS buffer assessed as compound depletion at pH 7.4 after 24 hrs by RP-LCMS analysis in presence of glutathione; format: physicochemical; settings: PBS buffer with glutathione, read-out: Drug metabolism; procedure, shortened: as §3

Glucose-6-phosphate 1-dehydrogenase (Homo sapiens, UniProt P11413), sequence (P11413 whole entry): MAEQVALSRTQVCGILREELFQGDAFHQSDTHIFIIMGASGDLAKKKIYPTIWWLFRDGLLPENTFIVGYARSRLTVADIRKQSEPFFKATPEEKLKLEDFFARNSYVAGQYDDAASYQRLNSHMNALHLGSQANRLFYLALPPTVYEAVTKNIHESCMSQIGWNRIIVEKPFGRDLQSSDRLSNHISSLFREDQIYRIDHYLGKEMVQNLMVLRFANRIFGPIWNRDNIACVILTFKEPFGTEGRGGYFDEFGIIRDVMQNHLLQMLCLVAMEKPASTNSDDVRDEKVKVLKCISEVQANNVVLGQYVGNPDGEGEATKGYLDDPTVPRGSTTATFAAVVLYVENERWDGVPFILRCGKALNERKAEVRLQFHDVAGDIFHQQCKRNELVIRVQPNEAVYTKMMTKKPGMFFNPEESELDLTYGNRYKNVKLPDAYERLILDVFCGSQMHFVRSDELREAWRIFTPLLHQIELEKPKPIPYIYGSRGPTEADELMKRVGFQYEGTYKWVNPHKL

Compound: CCN1CCC[C@@H]1CNC(=O)c1ccc2c(c1)NC(=O)/C(=C/c1ccccc1F)S2
- solubility [1]: 166 µM (≈ 70.6 µg/mL)
- permeability [2]: 806 ×10⁻⁶ cm/s
- permeability [3]: 737 ×10⁻⁶ cm/s
- IC50 [4]: 1900 nM
- PPB (Plasma [5]): 98.34%
- solubility [6]: 69 µM (≈ 29.4 µg/mL)
- solubility [7]: > 296 µM
- Stability (Plasma [8]): 80.84%
- Stability (Liver): 37.57%
- CC50 (Hepatocyte): > 50000 nM
- PPB (Plasma [9]): 98.39%
- IC50 [10]: 900 nM
- Stability (Plasma [11]): 90.98%
- PPB (Plasma [12]): 98.95%
- Stability (Liver microsomes): 60.53%
- PPB (Plasma [13]): 97.98%
- solubility [14]: > 296 µM
- permeability [15]: 29 ×10⁻⁶ cm/s
- IC50 [16]: > 80000 nM
- permeability [17]: 233 ×10⁻⁶ cm/s
- inhibition (Plasmodium falciparum [18]): Active
- inhibition (Plasmodium falciparum [19]): Active
- IC50 (Plasmodium falciparum [20]): 3710 nM
- IC50 (Plasmodium falciparum [21]): 2340 nM

Compound: C=C(CC)C(=O)c1ccc(OCC(=O)O)c(Cl)c1Cl [ETHACRYNIC ACID]
- Stability [22]: Stable
- Drug metabolism [23]: Active
- degraded at 24 h [24]: 97%
